Laboratory results: article PMC4804703 (ACS chemical neuroscience, 2015)
Entries after “also recorded” stand apart in the source; their conditions may differ. Read-outs that look alike come from different tables or passages of the source.

How the values were obtained:
rat CB1R (rCB1R) = details: cited from earlier work; for selectivity vs CB2R: rCB1R vs CB2R
[1] = molecular target: CB1R in mouse hippocampus (Mus musculus, UniProt P47746); assay: [^35S]GTPγS binding, mouse hippocampus membranes; type: biochemical; details: for EC50: read-out: EC50, stimulation of [^35S]GTPγS binding, n = 3–4
Sequence of CB1R in mouse hippocampus (P47746 whole entry): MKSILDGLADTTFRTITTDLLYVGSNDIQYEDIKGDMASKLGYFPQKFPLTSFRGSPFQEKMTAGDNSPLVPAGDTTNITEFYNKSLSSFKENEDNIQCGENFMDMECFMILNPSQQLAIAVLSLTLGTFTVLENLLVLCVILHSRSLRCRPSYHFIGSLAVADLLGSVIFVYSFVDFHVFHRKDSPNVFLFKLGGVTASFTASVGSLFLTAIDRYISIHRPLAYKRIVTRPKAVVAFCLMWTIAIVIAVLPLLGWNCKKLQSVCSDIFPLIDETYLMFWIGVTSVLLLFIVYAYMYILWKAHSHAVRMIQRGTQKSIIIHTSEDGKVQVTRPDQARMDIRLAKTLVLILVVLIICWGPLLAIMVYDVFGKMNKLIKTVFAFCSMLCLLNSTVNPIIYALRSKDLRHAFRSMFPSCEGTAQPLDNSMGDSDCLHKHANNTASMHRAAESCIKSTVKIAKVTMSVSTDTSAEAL

[2] = Binding to membranes from nontransfected cells; details: membranes from nontransfected Flp-In-293 cells; data not shown
In short: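 Membranes from non-transfected Flp-In-293 cells were prepared by cavitation and ultracentrifugation and resuspended in TME (25 mM Tris-HCl, 5 mM MgCl₂, 1 mM EDTA, pH 7.4). […] Filters were washed in ice-cold buffer and counted by scintillation.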

[3] = molecular target: WT and Cys mutant hCB1R variants; assay: Saturation binding of [^3H]CP55,940, Flp-In-293 membranes; design: species or system human; details: average across all six hCB1R variants; mean ± SEM, n = 6
recombinant hCB1R = details: cited from earlier work
hCB1R = hCB1R (Homo sapiens, UniProt P21554); assay: Cellular cAMP assay, forskolin-stimulated, Flp-In-293 cells; type: cell-based; details: for potency relative to AEA, inhibition of forskolin-stimulated cAMP production: greater than the potency reported for AEA in this assay
Sequence of hCB1R (P21554 whole entry): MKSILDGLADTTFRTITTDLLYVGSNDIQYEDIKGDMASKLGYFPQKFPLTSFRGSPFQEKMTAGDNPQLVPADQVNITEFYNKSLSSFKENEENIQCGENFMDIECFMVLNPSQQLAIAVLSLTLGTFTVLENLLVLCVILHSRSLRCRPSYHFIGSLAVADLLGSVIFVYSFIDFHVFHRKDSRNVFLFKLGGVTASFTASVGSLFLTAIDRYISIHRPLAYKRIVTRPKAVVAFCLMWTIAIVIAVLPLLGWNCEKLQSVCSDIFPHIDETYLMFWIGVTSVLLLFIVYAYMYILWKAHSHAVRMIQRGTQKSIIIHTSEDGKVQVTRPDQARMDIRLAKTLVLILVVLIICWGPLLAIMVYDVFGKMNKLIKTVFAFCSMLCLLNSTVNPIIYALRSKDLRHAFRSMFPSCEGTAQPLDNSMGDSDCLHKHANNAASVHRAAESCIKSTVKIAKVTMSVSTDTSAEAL

hCB1R C6.47(355)S [4] = molecular target: T1, hCB1R C6.47(355)S (Homo sapiens, UniProt P21554, C355S); assay: Competition binding with [^3H]CP55,940, Flp-In-293 membranes; details: read-out: apparent Ki (95% CI); C6.47(355)S mutant; [^3H]CP55,940 0.75 nM
T1 sequence (P21554 whole entry C355S): as the sequence (P21554 whole entry) above, with C355S counted along it

hCB1R C6.47(355)S [5] = molecular target: T1, hCB1R C6.47(355)S; assay: Covalent labeling assay; type: binding; details: C6.47(355)S mutant; AM3677 10-fold apparent Ki
In short: (§1)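 Flp-In-293 membranes stably expressing the Cys→Ser hCB1R mutant, at 0.8 mg/mL in TME-0.1% BSA, were preincubated with 20 nM test compound (controls without) at 30 °C for 1 h. Unbound probe was removed by 27 000g spins, TME-1% BSA washes (one 20 min at 30 °C) and TME washes.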

hCB1R C7.42(386)S [6] = molecular target: T2, hCB1R C7.42(386)S (Homo sapiens, UniProt P21554, C386S); assay: Competition binding with [^3H]CP55,940, Flp-In-293 membranes; details: read-out: apparent Ki (95% CI); C7.42(386)S mutant; [^3H]CP55,940 0.75 nM
T2 sequence (P21554 whole entry C386S): as the sequence (P21554 whole entry) above, with C386S counted along it

hCB1R C7.38(382)S [7] = molecular target: T3, hCB1R C7.38(382)S (Homo sapiens, UniProt P21554, C382S); assay: as above; details: read-out: apparent Ki (95% CI); C7.38(382)S mutant; [^3H]CP55,940 0.75 nM
T3 sequence (P21554 whole entry C382S): as the sequence (P21554 whole entry) above, with C382S counted along it

hCB1R C7.38(382)S [8] = molecular target: T3, hCB1R C7.38(382)S; assay: Covalent labeling assay; type: binding; details: C7.38(382)S mutant; 20 nM AM3677
In short: as §1

[9] = molecular target: hemagglutinin (HA)-tagged rCB1R (Rattus norvegicus, UniProt P20272); assay: CB1R internalization, HEK293 cells; type: cell-based; details: 30 min at 37 °C; best-fit sigmoidal curve
Sequence of hemagglutinin (HA)-tagged rCB1R (P20272 whole entry): as the sequence (P47746 whole entry) above, with D95E counted along it

hCB1R C4.47(238)S [10] = molecular target: T4, hCB1R C4.47(238)S (Homo sapiens, UniProt P21554, C238S); assay: Competition binding with [^3H]CP55,940, Flp-In-293 membranes; details: read-out: apparent Ki (95% CI); C4.47(238)S mutant; [^3H]CP55,940 0.75 nM
T4 sequence (P21554 whole entry C238S): as the sequence (P21554 whole entry) above, with C238S counted along it

hCB1R C1.55(139)S [11] = molecular target: T5, hCB1R C1.55(139)S (Homo sapiens, UniProt P21554, C139S); assay: as above; details: read-out: apparent Ki (95% CI); C1.55(139)S mutant; [^3H]CP55,940 0.75 nM
T5 sequence (P21554 whole entry C139S): as the sequence (P21554 whole entry) above, with C139S counted along it

hCB1R C4.47(238)S [12] = molecular target: T4, hCB1R C4.47(238)S; assay: Covalent labeling assay; type: binding; details: C4.47(238)S mutant
In short: as §1

hCB1R C1.55(139)S [13] = molecular target: T5, hCB1R C1.55(139)S; assay: Covalent labeling assay; type: binding; details: C1.55(139)S mutant; 20 nM AM3677
In short: as §1

[14] = system: Flp-In cells that were not transfected with CB1Rs; assay: Cellular cAMP assay, non-transfected control cells; type: cell-based; details: routine control; data not shown
hCB1R C7.42(386)S [15] = molecular target: T2, hCB1R C7.42(386)S; assay: Covalent labeling assay; type: binding; details: C7.42(386)S mutant; 20 nM AM3677
In short: as §1

**Q.** Which Ki (rat CB1R (rCB1R); rCB1R) does the source give for `CCCCC/C=C\C/C=C\C/C=C\C/C=C\CCCC(=O)NCCO` [AEA, arachidonoylethanolamide, reference compound] here?
**A.** Its Ki is 61 nM.

**Q.** What about the Emax ([1]; read-out: maximum response, [^35S]GTPγS binding) of the same compound?
**A.** The Emax was 34 ± 1.5%.

**Q.** What does the source list for `CCCCCCC(C)(C)c1ccc([C@@H]2C[C@H](O)CC[C@H]2CCCO)c(O)c1` [CP55,940, reference compound]?
**A.** specific binding [2]: No specific; Kd [3]: 5.4 ± 0.8 nM; EC50 ([1]; mean ± SEM): 1100 ± 200 nM

**Q.** With `CCCCC/C=C\C/C=C\C/C=C\C/C=C\CCCC(=O)NC1CC1` [ACPA, (5Z,8Z,11Z,14Z)-eicosa-5,8,11,14-tetraenoic acid cyclopropylamide] as the compound, how does the agonist type (recombinant hCB1R) read?
**A.** Its agonist type is “full agonist”.

**Q.** And the “potency relative to AEA, inhibition of forskolin-stimulated cAMP production” value (hCB1R)?
**A.** Its value is ~ 200 fold.

**Q.** And the “selectivity vs CB2R” value (rat CB1R (rCB1R))?
**A.** The value was 60 to 300 fold.

**Q.** And the Ki (rat CB1R (rCB1R); read-out: apparent Ki, rCB1R, [^3H]CP55,940 as competitive radioligand)?
**A.** Its Ki is 2.2 to 2.7 nM.

**Q.** For `O=C(CCC/C=C\C/C=C\C/C=C\C/C=C\CCCCCN=C=S)NC1CC1` [AM3677, 20-isothiocyanato-eciosa-5,8,11,14-tetraenoic acid cyclopropylamide], which Ki (hCB1R C6.47(355)S [4]) is on record?
**A.** Its Ki is 2.2 nM.

**Q.** What about the “effect of AM3677 preincubation on Bmax for [^3H]CP55,940 (irreversible binding)” value (hCB1R C6.47(355)S [5]) of the same compound?
**A.** Its value is “unaffected; also recorded: did not affect”.

**Q.** What about the specific binding [2] of the same compound?
**A.** Its specific binding is “No specific”.

**Q.** What about the Ki (hCB1R C7.42(386)S [6]) of the same compound?
**A.** The Ki was 1.6 nM.

**Q.** And the Ki (hCB1R C7.38(382)S [7])?
**A.** Its Ki is 1.9 nM.

**Q.** And the “degree of irreversible labeling” value (hCB1R C7.38(382)S [8])?
**A.** The value was “comparable to that displayed by WT hCB1R”.

**Q.** What about the maximum internalization [9] of the same compound?
**A.** The maximum internalization was ~ 42%.

**Q.** And the “maximal efficacy, inhibition of forskolin-activated cAMP formation” value (hCB1R; at micromolar concentrations)?
**A.** Its value is ~ 60%.

**Q.** What about the “potency relative to AEA, inhibition of forskolin-stimulated cAMP production” value (hCB1R) of the same compound?
**A.** Its value is ~ 200 fold.

**Q.** And the IC50 (hCB1R; read-out: IC50, inhibition of forskolin-activated cAMP formation, Flp-In-293 cells overexpressing hCB1R, 5 μM forskolin, mean ± SEM, n = 3)?
**A.** The IC50 was 27.1 ± 2.2 nM.

**Q.** What about the Ki (hCB1R C4.47(238)S [10]) of the same compound?
**A.** The Ki was 2.4 nM.

**Q.** And the Ki (hCB1R C1.55(139)S [11])?
**A.** The Ki was 2.3 nM.

**Q.** And the “selectivity vs CB2R” value (rat CB1R (rCB1R))?
**A.** Its value is ~ 40 fold.

**Q.** And the manner of binding (rat CB1R (rCB1R); rCB1R)?
**A.** The manner of binding was “irreversible”.

**Q.** And the “degree of irreversible labeling” value (hCB1R C4.47(238)S [12]; 20 nM AM3677)?
**A.** The value was “comparable to that displayed by WT hCB1R”.

**Q.** What about the “reduction of [^3H]CP55,940 specific binding (Bmax)” value (hCB1R C4.47(238)S [12]; AM3677 at 10-fold its apparent Ki) of the same compound?
**A.** Its value is “at least 43%”.

**Q.** And the “degree of irreversible labeling” value (hCB1R C1.55(139)S [13])?
**A.** The value was “comparable to that displayed by WT hCB1R”.

**Q.** And the “potency relative to AEA, [^35S]GTPγS binding” value ([1]; more potent than AEA)?
**A.** Its value is roughly 100 fold.

**Q.** What about the “potency relative to CP55,940, [^35S]GTPγS binding” value ([1]; more potent than CP55,940) of the same compound?
**A.** Its value is ~ 23 fold.

**Q.** What about the EC50 ([1]; mean ± SEM) of the same compound?
**A.** Its EC50 is 50 ± 20 nM.

**Q.** What about the “maximum response, [^35S]GTPγS binding” value ([1]; relative to CP55,940 (maximum = response to 10 μM CP55,940), mean ± SEM, n = 3) of the same compound?
**A.** Its value is 32 ± 2.1%.

**Q.** And the “effect on cAMP in non-transfected cells” value [14]?
**A.** The value was “had no effect”.

**Q.** And the “degree of irreversible labeling” value (hCB1R C7.42(386)S [15])?
**A.** Its value is “comparable to that displayed by WT hCB1R”.
